The values that follow come from ChEMBL document CHEMBL1949596, “Chromophenazines from the terrestrial Streptomyces sp. Ank 315” (2012).

In assay [1] the test system is Rhizomucor miehei. The experiment in a line: Antimicrobial activity against Mucor miehei by agar diffusion method. Format: functional. The procedure, abridged: (§1)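 Pure compounds applied to paper disks at 40 μg/disk and tested by agar diffusion against Bacillus subtilis, Escherichia coli, Staphylococcus aureus and the fungus Mucor miehei (Tü284). Activity was read from the agar plates.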
A general note: Agar diffusion results depend on both activity and mobility in agar.

Assay [2] has as its system Bacillus subtilis. Kind of assay: Antimicrobial activity against Bacillus subtilis by agar diffusion method. Format: functional. In outline:
as §1

Assay [3] relates to Escherichia coli. Kind of assay: Antimicrobial activity against Escherichia coli by agar diffusion method. Format: functional. The procedure, abridged:
as §1

In assay [4] the test system is Staphylococcus aureus. The experiment in a line: Antimicrobial activity against Staphylococcus aureus by agar diffusion method. Format: functional, organism-based. The procedure, abridged: as §1

Calls of active or inactive are those of the source. The calls are words filed in the database; no cut-off is given here.

As to `CC(C)=CCc1cc(=O)cc2n(C)c3cccc(C(=O)O)c3nc1-2`, the outcome in assay [1], in assay [2], in assay [3] and in assay [4] was inactive.
Turning to `CC(C)=CCn1c2cc(=O)ccc-2nc2c(C(N)=O)cccc21`, the result in assay [1], in assay [2], in assay [3] and in assay [4] was inactive.
Regarding `CC(C)=CCn1c2cc(=O)c3cc(C)ccc3c-2nc2ccccc21`, the result in assay [1], in assay [2], in assay [3] and in assay [4] was inactive.
`CC(C)=CCN1c2ccccc2Nc2c(C(=O)O)cc(C(=O)c3ccccc3)cc21` [CHROMOPHENAZINE D]: the “inhibition zone (IZ)” value in assay [1], in assay [2] and in assay [3] was 10 mm in each case.
For `CC(C)=CCn1c2cc(=O)c3cc(C)ccc3c-2nc2c(C(=O)O)cccc21`, the result in assay [1], in assay [2], in assay [3] and in assay [4] was inactive.
Take `CC(C)=CCN1c2cc(C(=O)c3ccccc3)ccc2Nc2c(C(N)=O)cc(C(=O)c3ccccc3)cc21`: the outcome in assay [1], in assay [2], in assay [3] and in assay [4] was inactive.
